Measured values published in ChEMBL document CHEMBL4513216, “Probing the Open Global Health Chemical Diversity Library for Multistage-Active Starting Points for Next-Generation Antimalarials” (ACS Infect Dis, 2020).

Test: Toxicity liver stage against HepG2, at 10uM
Assay type: cell-based
Parameters: test concentration 10 uM, cell line HepG2-A16-CD81EGFP
Conditions: human, HepG2-A16-CD81EGFP cells; read-out: INHIBITION
How it was run: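 Uninfected HepG2-A16-CD81EGFP cells, 3 × 10^3 per well, 1536-well, plated on prespotted compound at 10 μM final, parasite-free screening media added to match infected plates; puromycin 10 μM positive, DMSO 0.5% negative; run in parallel with 48 h PbLuc assay at 37 °C, 5% CO2; viability by CellTiter-Glo luminescence, normalized to controls.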

Question: For CC(C)(C)n1cc(C(=O)NCCN2CCOCC2)c2cccnc21, which cytotoxicity at 10 µM is on record?
Answer: 2.14%

Question: With Cc1ccccc1NC(=O)N1CC[C@@H]2CN(C)S(=O)(=O)[C@@H]2CC1 as the compound, how does the cytotoxicity at 10 µM read?
Answer: 4%

Question: Which cytotoxicity at 10 µM does the source give for CC(C)NC(=O)N1CCCC2(CCCCN2)C1 (stereo not given) here?
Answer: 11.4%

Question: Which cytotoxicity at 10 µM does the source give for CCCS(=O)(=O)N1CC[C@H]2O[C@@H](c3nc(C)no3)CC[C@H]21 here?
Answer: -2.48%

Question: With O=C(c1cscn1)N1CCn2cnc(COCC3CC3)c2C1 as the compound, how does the cytotoxicity at 10 µM read?
Answer: -4.6%

Question: With CNC(=O)[C@@]12CCCN(c3ncccn3)[C@@H]1CN(c1ncc(C)cn1)C2 as the compound, how does the cytotoxicity at 10 µM read?
Answer: 3.97%

Question: For COc1ccc2nnc(CCCC(=O)NCc3cccn3C)n2n1, which cytotoxicity at 10 µM is on record?
Answer: 3.85%

Question: Which cytotoxicity at 10 µM does the source give for COc1ccc(C(=O)N2CCCC2c2ccco2)cc1OC (stereo not given) here?
Answer: 1.03%

Question: For O=C(O)c1cc2c(nc1O)CC(c1cccs1)CC2=O (stereo not given), which cytotoxicity at 10 µM is on record?
Answer: 8.32%

Question: With COCc1ccc(C(=O)N2CC[C@H](O)[C@@H](n3ccnc3)CC2)cc1 as the compound, how does the cytotoxicity at 10 µM read?
Answer: -12.1%

Question: With NC(=O)C1(CCCc2ccccn2)CCCN(c2ncccn2)C1 (stereo not given) as the compound, how does the cytotoxicity at 10 µM read?
Answer: -5.69%

Question: Which cytotoxicity at 10 µM does the source give for Cn1cc(-c2nc(C(=O)N3CCCC3c3cnn(C)c3)cs2)cn1 (stereo not given) here?
Answer: 1.85%

Question: For COc1ccc(Cl)cc1CN(CC(N)=O)C(C)C, which cytotoxicity at 10 µM is on record?
Answer: 1.49%

Question: For CC(C)(NC(=O)c1cnc(C(C)(C)C)s1)C(N)=O, which cytotoxicity at 10 µM is on record?
Answer: -4.04%

Question: With Cc1ccc(C(=O)N(C)CC(=O)N2CCCC2)c(C)c1 as the compound, how does the cytotoxicity at 10 µM read?
Answer: -0.705%

Question: For O=C(CCc1nnc(-c2ccsc2)o1)NCC1CCN(C2CC2)C1 (stereo not given), which cytotoxicity at 10 µM is on record?
Answer: -1.73%

Question: For Cc1csc(CCNC(=O)N2CCC(n3cccc3)CC2)n1, which cytotoxicity at 10 µM is on record?
Answer: 3.98%

Question: With O=C(NCCNS(=O)(=O)c1cc(F)cc(F)c1)c1ccoc1 as the compound, how does the cytotoxicity at 10 µM read?
Answer: -1.33%

Question: Which cytotoxicity at 10 µM does the source give for COCCn1ccc2cc(NC(=O)N(C)C(C)CSC)ccc21 (stereo not given) here?
Answer: 0.08%

Question: Which cytotoxicity at 10 µM does the source give for CS(=O)(=O)NCC1CCCN(C(=O)c2ccc3c(c2)CCC3)C1 (stereo not given) here?
Answer: -5.52%

Question: With Cc1nn(C)c(C)c1NC(=O)CNc1ccc(F)c(C(F)(F)F)c1 as the compound, how does the cytotoxicity at 10 µM read?
Answer: 0.0371%

Question: For COc1ccc(CC(=O)N(C)c2cccnc2N(C)C)c(Cl)c1, which cytotoxicity at 10 µM is on record?
Answer: 5.71%

Question: Which cytotoxicity at 10 µM does the source give for Cc1ccc(C(=O)Nc2ccc(N3CCCC3)cn2)cc1F here?
Answer: 47.4%

Question: For COC(=O)CCCn1ccnc1-c1ccccc1, which cytotoxicity at 10 µM is on record?
Answer: -4.65%

Question: Which cytotoxicity at 10 µM does the source give for c1ccc(CN2CCC(CCNc3ncnc4c3CCNCC4)C2)cc1 (stereo not given) here?
Answer: -0.16%

Question: With O=C(O)[C@@H]1CN(C(=O)CN2CCCCCC2)C[C@H]1c1ccccc1 as the compound, how does the cytotoxicity at 10 µM read?
Answer: 4.97%

Question: For Cc1ccc2nc(C3CCCN3Cc3scnc3C)[nH]c2c1 (stereo not given), which cytotoxicity at 10 µM is on record?
Answer: 8.2%

Question: Which cytotoxicity at 10 µM does the source give for NC(=O)c1c[nH]nc1NC(=O)c1ccc(Cl)cc1 here?
Answer: 3.19%

Question: Which cytotoxicity at 10 µM does the source give for CCC(O)CN1CCN(C(=O)Cc2ccc(OC)cc2OC)CC1 (stereo not given) here?
Answer: -23.8%

Question: For CCc1nccn1C1CCCN(C(=O)CCCc2ccccn2)C1 (stereo not given), which cytotoxicity at 10 µM is on record?
Answer: -18.7%

Question: Which cytotoxicity at 10 µM does the source give for CSCCC(=O)N1CCCC(n2ccnc2)C1 (stereo not given) here?
Answer: -6.28%

Question: For CCN(Cc1ccc2c(c1)OCCO2)C(=O)NCc1csc(C)n1, which cytotoxicity at 10 µM is on record?
Answer: -5.16%

Question: Which cytotoxicity at 10 µM does the source give for Cc1noc(C2CCCN(C(=O)c3ccc(Cl)cc3F)C2)n1 (stereo not given) here?
Answer: -25.3%

Question: With CC(=O)N1CCCC1C(=O)NCCOc1cc(C)cc(C)c1 (stereo not given) as the compound, how does the cytotoxicity at 10 µM read?
Answer: -10.5%

Question: With Cc1ccc(CNCC(C)Oc2ccccn2)cc1 (stereo not given) as the compound, how does the cytotoxicity at 10 µM read?
Answer: 5.4%

Question: For Cc1ccc(N2CCC3(CCN(C(=O)c4ccnnc4)CC3)CC2)nn1, which cytotoxicity at 10 µM is on record?
Answer: 3.94%

Question: For Cn1cc(CN2CCCC3(COCCN(Cc4c[nH]nn4)C3)C2)cn1 (stereo not given), which cytotoxicity at 10 µM is on record?
Answer: -0.501%

Question: For COc1cc(N2C[C@@H]3COC[C@]3(COc3ccccn3)C2)ncn1, which cytotoxicity at 10 µM is on record?
Answer: 1.35%

Question: Which cytotoxicity at 10 µM does the source give for Cc1cccc(NC(=O)N2CCCn3cnc(CN(C)C(C)C)c3C2)c1 here?
Answer: 8.18%

Question: Which cytotoxicity at 10 µM does the source give for Cc1cc(CN2CC[C@H]3[C@H]2CCN3C)oc1C here?
Answer: -0.655%

Question: Which cytotoxicity at 10 µM does the source give for O=c1[nH]c2ncccc2n1C1CCNCC1 here?
Answer: 11.5%

Question: With O=C1COC2(CCN(c3ncccn3)CC2)CN1Cc1ccccn1 as the compound, how does the cytotoxicity at 10 µM read?
Answer: 2.4%

Question: For Cn1nnc2c1CCN(C(=O)C1CC1)C2COCCN1CCCC1 (stereo not given), which cytotoxicity at 10 µM is on record?
Answer: 8.33%

Question: Which cytotoxicity at 10 µM does the source give for Cn1cccc1C(=O)N1CCn2nnc(COc3cccnc3)c2C1 here?
Answer: -69.7%

Question: For Cc1cnc(C(=O)N2C[C@H]3CN(Cc4cccnc4)C[C@H]3C2)cn1, which cytotoxicity at 10 µM is on record?
Answer: 2.4%
